In publication PMC8518816 (Chemmedchem, 2021):

What was measured:
PTP1B = target: T1, PTP1B (Homo sapiens, UniProt P18031); assay: PTP1B enzyme inhibition; assay type: biochemical; conditions: for inhibition at 1 µM: read-out: % Inhib. PTP1B @ 1 μM
T1 sequence (P18031 1-322 limits assumed): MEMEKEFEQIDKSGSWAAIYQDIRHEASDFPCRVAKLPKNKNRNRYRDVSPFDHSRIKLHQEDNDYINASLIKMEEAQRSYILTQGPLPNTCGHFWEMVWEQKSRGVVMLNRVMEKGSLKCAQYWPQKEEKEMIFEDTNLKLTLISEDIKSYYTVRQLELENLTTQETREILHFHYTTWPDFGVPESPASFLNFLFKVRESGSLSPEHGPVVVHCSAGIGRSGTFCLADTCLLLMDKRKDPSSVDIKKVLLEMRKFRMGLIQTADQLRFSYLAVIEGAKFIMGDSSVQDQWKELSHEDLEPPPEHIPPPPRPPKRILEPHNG
In short: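 Recombinant 322-amino-acid PTP1B preincubated with test compound; pNPP substrate then added and hydrolysis followed as absorbance increase at 405 nm. IC50 fitted from increasing compound concentrations, each point in duplicate. Percent inhibition also taken at 1 μM.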

TCPTP = target: T2, TCPTP (Homo sapiens, UniProt P17706); assay: TCPTP enzyme inhibition; assay type: biochemical; conditions: read-out: % Inhib. TCPTP @ 1 μM
T2 sequence (P17706 1-341 limits assumed): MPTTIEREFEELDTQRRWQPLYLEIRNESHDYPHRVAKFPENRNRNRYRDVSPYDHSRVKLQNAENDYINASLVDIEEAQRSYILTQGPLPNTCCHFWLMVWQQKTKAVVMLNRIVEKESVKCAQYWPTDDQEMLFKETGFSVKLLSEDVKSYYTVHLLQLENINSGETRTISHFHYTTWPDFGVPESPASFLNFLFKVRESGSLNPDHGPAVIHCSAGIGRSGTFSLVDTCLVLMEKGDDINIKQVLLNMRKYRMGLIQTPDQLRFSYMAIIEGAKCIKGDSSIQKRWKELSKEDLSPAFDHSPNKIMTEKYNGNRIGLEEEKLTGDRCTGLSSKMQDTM
In short: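 Selectivity counter-screen using recombinant 341-amino-acid TCPTP mixed with test compound at 1 μM. Substrate pNPP added, and hydrolysis read as absorbance increase at 405 nm. Each point run in duplicate; output is percent inhibition.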

C2 C12 myotubes = assay: Glucose uptake; assay type: cell-based, Mouse; conditions: 2 μM, 90 min, 2-NBDG 0.1 mM
In short: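 Mouse C2C12 myoblasts grown in DMEM with 10 % heat-inactivated FBS and penicillin/streptomycin (37 °C, 5 % CO2), then differentiated in DMEM with 2 % horse serum, changed every 48 h. Test compound at 2 μM for 90 min (insulin 10 nM, 30 min as positive control), then 0.1 mM 2-NBDG for 30 min. Washed three times with cold PBS. Intracellular fluorescence minus no-2-NBDG autofluorescence, corrected for BCA protein, relative to vehicle; 5 independent experiments, mean ± S.E.M.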

[1] = IC50±SD, soluble 322 amino acids PTP1B, pNPP substrate
[2] = pIC50, soluble 322 amino acids PTP1B

| Compound | SI (selectivity index, percentage inhibition ratio PTP1B/TCPTP at 1 μM) (PTP1B) | IC50 (PTP1B; [1]) | IC50 (PTP1B; [2]) | inhibition at 1 µM (PTP1B) | inhibition at 1 µM (TCPTP) | increase of glucose uptake with respect to control cells (C2 C12 myotubes) |
| --- | --- | --- | --- | --- | --- | --- |
| c1ccc2c(c1)ncc1nnnn12 [Compound 9, Tetrazolo[1,5‐a]quinoxaline] | 1.17 | 620 ± 200 nM | 631 nM | 80% | 68% | – |
| Cc1nc2ccccc2n2nnnc12 [Compound 4, 4‐Methyltetrazolo[1,5‐a]quinoxaline] | – | 1480 ± 70 nM | 1510 nM | 46% | 50% | – |
| CC1Nc2ccccc2-n2nnnc21 (stereo not shown) [Compound 10, 4‐Methyl‐4,5‐dihydrotetrazolo[1,5‐a]quinoxaline] | – | 2170 ± 80 nM | 2190 nM | 37% | 35% | – |
| Cc1nc2ccccc2n2ccnc12 [Compound 2, 4‐Methylimidazo[1,2‐a]quinoxaline] | 1.97 | 460 ± 40 nM | 468 nM | 87% | 44% | 15% |
| Cc1nc2ccccc2n2cnnc12 [Compound 3, 4‐Methyl[1,2,4]triazolo[4,3‐a]quinoxaline] | 1.27 | 790 ± 10 nM | 794 nM | 70% | 55% | ~30% |
| Cc1nc2ccccc2n2cccc12 [Compound 1, 4‐methylpyrrolo[1,2‐a]quinoxaline] | 0.94 | – | – | 51% | 54% | – |
